According to PMC9453980 (ACS Omega, 2022):

Columns and labels:
HeLa cells [1] = assay: RPA foci formation; type: cell-based, human
Outline: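 HeLa cells were seeded for 24 h, then treated with test agents for 24 h. They were fixed in 4% paraformaldehyde for 20 min, permeabilized with 0.3% Triton X-100 and blocked in 5% BSA. Cells were stained overnight at 4 °C for RPA2 and γH2AX, then with fluorescent secondaries and DAPI. Automated microscopy scored the percentage of RPA-foci-positive cells.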

BaPif1 [2] = assay: F-EMSA assay of BaPif1-dT12 interaction; type: binding, Bacteroides sp. 2-1-16
BaPif1 [3] = assay: ATPase activity assay; type: biochemical, Bacteroides sp. 2-1-16; conditions: read-out: IC50, inhibition of ATPase activity of BaPif1
Outline: (§1)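 ATP depletion (luciferase) assay. BaPif1 (GST fusion expressed in E. coli BL21(DE3), tag cleaved) or hPif1 helicase domain (aa200-641, N-terminal His6, E. coli BL21(DE3)), at 0.1 mg/mL. Protein was preincubated with a compound dilution series for 30 min at 25 °C in 20 mM Tris-HCl pH 7.5, 150 mM NaCl, 5 mM MgCl2, 5% DMSO final. 100 nM ssDNA and 100 nM ATP were added, 10 min at 25 °C, then stopped with NaOH. Remaining ATP was read as firefly luciferase luminescence.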

BaPif1 [4] = assay: Helicase; type: biochemical, Bacteroides sp. 2-1-16; conditions: gel-based titration
hPif1-HD [5] = target: T1, hPif1-HD (Homo sapiens, UniProt Q9H611); assay: FP assay of DNA-binding activity
T1 sequence (Q9H611 200-641): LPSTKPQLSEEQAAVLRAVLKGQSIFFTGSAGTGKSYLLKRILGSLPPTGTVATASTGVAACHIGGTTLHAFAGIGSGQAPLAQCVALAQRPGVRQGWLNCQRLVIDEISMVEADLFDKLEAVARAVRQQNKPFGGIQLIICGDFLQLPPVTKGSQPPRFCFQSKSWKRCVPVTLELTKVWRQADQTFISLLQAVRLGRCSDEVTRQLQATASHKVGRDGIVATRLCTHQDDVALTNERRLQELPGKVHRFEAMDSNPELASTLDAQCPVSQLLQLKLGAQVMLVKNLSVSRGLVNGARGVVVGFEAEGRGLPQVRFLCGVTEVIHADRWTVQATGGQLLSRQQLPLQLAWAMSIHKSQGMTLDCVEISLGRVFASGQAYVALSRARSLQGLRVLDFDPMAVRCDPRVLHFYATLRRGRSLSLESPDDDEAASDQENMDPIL
Outline: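 Fluorescence polarization read at ex 480/em 520 nm. The hPif1 helicase domain (aa200-641, His6-tagged) was at 10 μM with 0.5 μM FAM-labelled DNA and a titration of test compound. Buffer was 25 mM Tris-HCl pH 7.5, 5 mM MgCl2, with no DTT. IC50 was obtained by fitting the binding curves.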

hPif1-HD [6] = target: T1, hPif1-HD; assay: ATPase activity assay; type: biochemical
Outline: as §1

hPif1-HD [7] = target: T1, hPif1-HD; assay: Helicase; type: biochemical; conditions: 20 μM hPif1-HD, 20 bp dsDNA with 5′ dT55 tail
BaPif1 [8] = assay: Filtration-dilution reversibility experiment; type: biochemical, Bacteroides sp. 2-1-16; conditions: 50 μM compound, three filtration and dilution cycles, 1000-fold dilution
Outline: (§2)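 Reversibility test. Wild-type or C380A BaPif1 at 0.1 mg/mL in ATPase buffer was incubated 30 min with 5% DMSO or 50 μM compound in 5% DMSO. It was concentrated on a 10 kDa cut-off centrifugal filter and the retentate diluted 10-fold with buffer. This was done three times (1000-fold total). Residual ATPase activity was then measured by the luciferase ATP assay and expressed as percent inhibition.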

BaPif1 C380A mutant [9] = assay: FP assay of DNA-binding activity, C380A mutant; parameters: species or system Bacteroides sp. 2-1-16
Outline: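 FP competition with FAM-labelled DNA in 25 mM Tris-HCl pH 7.5, 5 mM MgCl2 (ex 480/em 520 nm). The C380A point mutant was made by PCR mutagenesis and purified as for wild type, and was compared with wild-type BaPif1. Each protein was held with 50 μM test compound across a range of DTT concentrations to give dose-response curves.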

BaPif1 C234A mutant = assay: FP assay of DNA-binding activity, C234A mutant; parameters: species or system Bacteroides sp. 2-1-16
BaPif1 C380A mutant [10] = assay: Filtration-dilution reversibility experiment, C380A mutant; type: biochemical, Bacteroides sp. 2-1-16; conditions: filtration experiments
Outline: as §2

HeLa cells [11] = assay: Western blot of Pif1, RPA2 and γH2AX; type: cell-based, human; conditions: 10 μM TD combined with 2.5 mM HU
Outline: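 HeLa lysates were made in RIPA buffer with protease inhibitor at 4 °C and quantified by BCA. 10−30 μg per lane was run on SDS-PAGE and blotted to PVDF. Membranes were blocked 1 h in 5% milk and probed overnight at 4 °C for Pif1, RPA2, γH2AX and GAPDH (loading control). HRP anti-mouse secondary (1:5000, 1 h) and ECL detection followed.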

GSK-3β = conditions: cited from earlier work
"Cys-conserved" kinases = conditions: 10 μM TD, panel of 68 kinases; cited from earlier work
[12] = tested on: BaPif1 (Bacteroides sp. 2-1-16); assay: fluorescence polarization

NC(=O)NO [HU, hydroxyurea]
Induction of RPA foci formation (HeLa cells [1]; 2.5 mM HU): efficiently induce RPA foci formation

O=c1sn(-c2cccc3ccccc23)c(=O)n1Cc1ccccc1 [TD, Tideglusib]
Blocking of ssDNA binding to BaPif1 (F-EMSA), in words (BaPif1 [2]): could block the binding of single-stranded DNA (ssDNA) to the BaPif1 protein
IC50 (BaPif1 [3]): 2.3 ± 0.13 µM
Concentration at which unwinding (helicase) activity of BaPif1 was inhibited (BaPif1 [4]): 4 µM
IC50 (hPif1-HD [5]): 5.79 ± 0.6 µM
IC50 (hPif1-HD [6]): 2.5 ± 0.1 µM
Concentration at which helicase activity of hPif1-HD was inhibited (hPif1-HD [7]): 7.8 µM
Reversibility of inhibition of BaPif1 ATPase activity after filtration-dilution (BaPif1 [8]): irreversible
Sensitivity of C380A mutant to the compound compared with wild-type (BaPif1 C380A mutant [9]): less sensitive
Sensitivity of C234A mutant to the compound compared with wild-type (BaPif1 C234A mutant): little change
Reversibility of inhibition of C380A ATPase activity after filtration (BaPif1 C380A mutant [10]): reversible
Reduction of RPA foci formation (HeLa cells [1]; 10 μM TD combined with 2.5 mM HU, 24 h): 20%
Protein level of Pif1 and RPA (HeLa cells [11]): did not alter
Protein level of γH2AX (HeLa cells [11]): slightly decreased
Reversibility of GSK-3β inhibition (GSK-3β): irreversibly
Number of "Cys-conserved" kinases significantly inhibited ("Cys-conserved" kinases): 10 of the 26

TTTTTTTTTTTTTTTTTT [FAM-dT18]
Kd [12]: 7 µM
